Compound activity: PubChem, several laboratories
Many of the other results were omitted from the sample, so hits are more common in it than they were.
MMP13 inh – MMP13 (human) collagenase inhibition; AID 570; MMP-13 fTHP FRET cleavage, Mca fluorescence; 65,000 compounds, 0.07% hits; inhibition, % at 4 µM; P45452;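 active = inhibition above the mean of compound-free control plate wells plus 3 SD, cut at about 14% in these data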;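 note: 0% = DMSO wells and 100% = wells with reference MMP-13 inhibitor after basal subtraction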
AP ELISA ortho – orthogonal test for alternative complement pathway inhibitors. Human serum alternative complement pathway, LPS-coated ELISA, C3 deposition; tested in compound mixtures. inhibition, % at 5 µM. 62,000 compounds, 0.08% hits;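 active = inhibition above 30% in each of the two pooled mixtures holding the compound, so the lower value exceeds 30%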;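 note: 0% = serum in Mg-EGTA without compound and 100% = EDTA serum blank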
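Assay system: Human serum alternative complement pathway, C3 deposition on LPS-coated wells | Incubation: 1 h serum-compound exposure at 37 °C | Doses: 5 µM per compound in ten-compound mixtures | Read-out: Percent inhibition | Technique: ELISA with HRP anti-human C3 antibody, TMB substrate, absorbance 450 nm | Replication: Two pool placements per compound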
E coli WT exp – blocks growth of wild type E. coli BW25113. OD600 absorbance. growth inhibition, % at 100 µM. 98,000 compounds, 0.15% hits. AID 710;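 active = growth inhibition above about 50% at one test dose, limit read from the data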;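 note: growth measured after 20 h incubation at 37 °C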
tolC growth inh – growth inhibitors of E. coli BW25113 tolC mutant; growth inhibition, % at 10 µM (by protocol); OD615; 65,000 compounds, 2.2% hits;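 active = growth inhibition at or above a cutoff equal to the mean over every tested compound plus 3 SD, cut at about 60% in these data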;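 note: growth measured after 20 h incubation at 37 °C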
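Test system – E. coli BW25113 ΔtolC::kan, tolC deletion mutant strain · Detection – OD at 615 nm · Buffer or medium – LB with kanamycin 50 µg/mL · Times – 20 h compound exposure of bacteria at 37 °C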
BAP1 inh – inhibitors of human BAP1 deubiquitinase | recombinant BAP1, Ub-AMC hydrolysis fluorescence kinetic; hits give low values | calls only at 20 µM | 72,000 compounds, 0.48% hits | AID 436;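 active = activity remaining at or below 50% of control, provided the compound also passes the data quality filters; inactive = the rest, including low values that fail the filters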;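 note: 100% = DMSO wells rate and 0% = substrate alone blank rate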
E coli RNAP – blocks E. coli RNA polymerase transcription; P0A8V2; fluorescence transcription assay; inhibition, %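 (tested at 10 µM)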; 62,000 compounds, 0.2% hits; AID 559; in the data active = inhibition above about 20%;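 note: 0% = enzyme without compound and 100% = no enzyme blank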
Target sequence (P0A8V2 whole entry, looked up): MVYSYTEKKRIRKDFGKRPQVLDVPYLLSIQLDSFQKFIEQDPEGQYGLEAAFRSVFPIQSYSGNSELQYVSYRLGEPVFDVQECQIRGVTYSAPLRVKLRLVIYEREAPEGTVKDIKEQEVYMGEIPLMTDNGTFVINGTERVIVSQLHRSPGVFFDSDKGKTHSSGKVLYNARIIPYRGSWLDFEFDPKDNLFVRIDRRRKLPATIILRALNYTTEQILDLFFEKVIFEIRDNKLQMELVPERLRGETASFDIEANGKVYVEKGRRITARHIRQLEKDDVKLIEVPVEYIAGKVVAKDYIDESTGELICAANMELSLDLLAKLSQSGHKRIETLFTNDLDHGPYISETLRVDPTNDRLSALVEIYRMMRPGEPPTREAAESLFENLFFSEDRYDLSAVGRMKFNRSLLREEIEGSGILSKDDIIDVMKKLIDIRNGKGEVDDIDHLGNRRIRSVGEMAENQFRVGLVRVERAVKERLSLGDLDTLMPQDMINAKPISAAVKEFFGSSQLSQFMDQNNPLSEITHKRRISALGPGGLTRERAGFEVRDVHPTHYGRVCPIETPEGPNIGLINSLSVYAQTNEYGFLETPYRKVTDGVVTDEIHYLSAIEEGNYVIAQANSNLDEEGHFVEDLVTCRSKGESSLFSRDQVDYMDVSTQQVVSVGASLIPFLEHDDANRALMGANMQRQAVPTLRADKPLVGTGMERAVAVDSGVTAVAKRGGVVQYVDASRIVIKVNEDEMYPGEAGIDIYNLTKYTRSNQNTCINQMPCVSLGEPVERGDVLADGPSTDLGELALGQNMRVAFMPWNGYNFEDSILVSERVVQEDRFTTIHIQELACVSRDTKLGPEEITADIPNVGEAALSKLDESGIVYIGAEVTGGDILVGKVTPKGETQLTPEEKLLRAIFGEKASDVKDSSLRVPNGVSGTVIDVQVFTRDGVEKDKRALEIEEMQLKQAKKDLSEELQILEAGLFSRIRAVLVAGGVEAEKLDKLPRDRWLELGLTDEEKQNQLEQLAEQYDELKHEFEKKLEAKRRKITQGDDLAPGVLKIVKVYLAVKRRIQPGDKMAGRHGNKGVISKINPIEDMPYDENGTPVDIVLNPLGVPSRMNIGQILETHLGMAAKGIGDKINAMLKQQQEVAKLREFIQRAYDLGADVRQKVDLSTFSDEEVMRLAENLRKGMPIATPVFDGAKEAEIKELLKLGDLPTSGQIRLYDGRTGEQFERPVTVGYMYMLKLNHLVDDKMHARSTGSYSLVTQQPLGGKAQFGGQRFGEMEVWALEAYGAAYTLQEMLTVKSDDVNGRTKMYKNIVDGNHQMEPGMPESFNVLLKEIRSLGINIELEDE
Numbers without * were called inactive; i = inactive; x = no result shown; + = active, no number.

SMILES | MMP13 inh | AP ELISA ortho | E coli WT exp | tolC growth inh | BAP1 inh | E coli RNAP
Cc1cccc(OC(=O)CC2CS(=O)(=O)CC2CC(=O)Oc2cccc(C)c2)c1 (centres undefined) | x | x | x | x | i | x
N#Cc1nc(COc2ccccc2)oc1N1CCC(Cc2ccccc2)CC1 | -8.3 | -10.6 | -15.0 | 35.9 | i | 5.8
CC(C)C[C@H](NC(=O)OC(C)(C)C)c1nnc(SCc2cccc(F)c2)o1 | 6.2 | -11.2 | -4.0 | 73.2* | i | -1.6
O=C(Nc1ccc2c(c1)CCC2)c1cc(S(=O)(=O)N2CCCCC2)ccc1Cl | x | x | x | x | i | x
COC(=O)c1[nH]c2ccc(F)cc2c1NS(=O)(=O)c1ccc(OC)cc1OC | -1.4 | 7.9 | -3.0 | 35.9 | i | 8.6
CCN(CC)S(=O)(=O)c1ccc(C(=O)Nc2nnc(-c3ccc(C)cc3)s2)cc1 | x | x | x | x | i | x
O=C(Nc1ccccc1N1CCCCC1)c1ccccc1F | 1.1 | -4.1 | 2.0 | 87.7* | i | 2.7
COc1ccccc1-c1cc(C(=O)NCc2ccc(Cl)cc2)no1 | -2.3 | 6.6 | -3.0 | -3.7 | i | 4.5
Cc1cc(Cl)ccc1NC(=O)c1ccc(N(C)S(=O)(=O)c2ccccc2)cc1 | x | x | x | x | i | x
Cc1ccc(-c2cc(C(F)F)n3ncc(C(=O)NCc4ccco4)c3n2)cc1 | -2.8 | 0.4 | -7.0 | -6.7 | x | -7.6
O=C(NCc1ccccn1)C(C(=O)c1ccc(F)cc1)n1ccccc1=O (centres undefined) | -7.5 | 10.8 | -10.0 | -8.1 | i | 3.4
CCOC(=O)c1[nH]c(C)c(C(=O)Nc2ccccc2C)c1C | 3.5 | 2.1 | 5.0 | 8.4 | i | 21.3*
CCCCCCOc1ccc(C(CC(=O)O)C(N)=O)cc1 (centres undefined) | 26.5* | -0.8 | -9.0 | -17.8 | i | -4.8
CCCCCCn1c(SCCOC)nc2c1c(=O)[nH]c(=O)n2C | 2.6 | 11.5 | x | 10.4 | i | -1.2
N#Cc1c(N)n(CCc2ccc(F)cc2)c2nc3ccccc3nc12 | x | x | -5.0 | x | x | x
Cc1cc(OCCCC(=O)N2CCCCC2)cc(C)c1Cl | 3.9 | 3.6 | 0.0 | 63.1* | i | -0.4
CCc1ccc(C2NC(=O)NC(C)=C2C(=O)OCCOc2ccccc2)cc1 (centres undefined) | x | x | x | x | i | x
Cc1ccc(NC(=O)CSC2=C(C#N)C(c3ccco3)C3=C(CC(C)(C)CC3=O)N2)cc1 (centres undefined) | -4.6 | -8.2 | -13.0 | 69.1* | i | 6.7
CCCCCn1c(N2CCC(Cc3ccccc3)CC2)nc2c1c(=O)[nH]c(=O)n2C | 4.7 | -1.7 | x | 71.4* | i | 7.3
CCCCCCn1c(N2CCN(c3ccccc3)CC2)nc2c1c(=O)n(C)c(=O)n2C | -0.5 | 7.8 | -23.0 | 80.2* | i | 5.3
O=C(Nc1ccc2c(c1)OCO2)c1ccc(COc2ccc3c(c2)CCC3)o1 | 1.1 | -1.0 | -1.0 | 72.2* | x | 0.7
CCOC(=O)c1c(-c2ccccc2)nnn1-c1nc(OCC)nc(N2CCCCC2)n1 | -5.2 | 6.4 | 2.0 | 75.4* | i | 5.9
COc1ccc(-n2c(NC(=O)c3ccc(Br)o3)c(C#N)c3nc4ccccc4nc32)cc1 | x | x | -8.0 | x | x | x
COC(=O)c1cccc(-n2nnnc2SCC(=O)Nc2nc3c(s2)CCCC3)c1 | -4.8 | -5.9 | -5.0 | 83.9* | x | 6.5
CCOc1cc(S(=O)(=O)N2CCN(Cc3ccccc3)CC2)ccc1Br | 2.3 | -1.7 | 1.0 | 63.8* | i | 8.8
SMILES | MMP13 inh | AP ELISA ortho | E coli WT exp | tolC growth inh | BAP1 inh | E coli RNAP
Cc1ccc(C(=O)Nc2cccc(C(=O)O)c2)cc1S(=O)(=O)Nc1ccc(Br)cc1 | x | x | x | x | i | x
CCCCn1c(NC(=O)c2ccc(F)cc2)c(C#N)c2nc3ccccc3nc21 | -52.2 | 15.8 | x | 87.6* | x | -0.1
CC(C)Cn1c(=O)c(C(=O)Nc2cnccn2)c(O)c2ccccc21 | 4.6 | 0.5 | -9.0 | 100.0* | i | 7.7
COc1ccc2c(c1)sc1nc(-c3cc4ccccc4oc3=O)cn12 | x | x | x | x | i | x
CC1(C)Cc2c(c(N3CCCC3)nc3sc4c(N5CCN(CCO)CC5)ncnc4c23)CO1 | -11.7 | -5.3 | 12.0 | 65.1* | x | 6.3
Cc1oc2c(CN3CCOCC3)c(O)ccc2c(=O)c1-c1ccc(Br)cc1 | -79.8 | 3.1 | 1.0 | 98.6* | x | 3.1
CC(=O)Cn1c(N2CCC(Cc3ccccc3)CC2)nc2c1c(=O)[nH]c(=O)n2C | 2.2 | 2.5 | -1.0 | 6.8 | i | x
COC(=O)c1[nH]c2ccc(C)cc2c1NS(=O)(=O)c1ccc(F)c(C)c1 | -5.5 | 12.2 | 3.0 | 96.5* | i | 5.7
COC(=O)C(CC(=O)c1ccc(Br)cc1)n1ccnc1 (centres undefined) | 0.7 | 11.3 | 59.0* | 5.2 | i | 11.1
Cn1c(C(=O)N2CCc3ccccc32)cc2c(=O)n3ccccc3nc21 | 1.1 | -1.8 | x | -0.6 | i | -6.3
C=CCc1cc(C)ccc1OCC(O)CN1CCN(c2ccccc2)CC1 (centres undefined) | -1.9 | 20.5 | 14.0 | 66.9* | i | -0.6
N#Cc1nc(COc2ccc(F)cc2)oc1N1CCCC1 | 2.7 | 5.5 | 7.0 | 21.6 | i | 4.0
COc1ccccc1-c1c(C(F)(F)F)oc2cc(OC(=O)c3ccco3)ccc2c1=O | x | x | x | x | i | x
CCC(=O)Nc1ccc(C(=O)n2ccc(C)n2)cc1 | -3.8 | 35.2* | 9.0 | -13.8 | i | 7.0
N#Cc1nc(COc2ccccc2)oc1N1CCN(Cc2ccccc2)CC1 | 1.6 | -8.4 | -16.0 | 66.7* | i | -2.8
CN1/C(=C\C(=O)COC(=O)C2COc3ccccc3O2)C(C)(C)c2ccccc21 (centres undefined) | -6.2 | -31.6 | -11.0 | -0.6 | i | 5.4
CSc1ccc(CN2CCN(Cc3cccc([N+](=O)[O-])c3)CC2)cc1 | x | x | x | x | i | x
COc1ccccc1OCC(=O)Nc1oc(-c2ccccc2)c(-c2ccccc2)c1C#N | -2.3 | -5.1 | -30.0 | 26.2 | x | 6.7
CCn1c(=O)c2cc(C(=O)N3CCN(C(=O)c4ccco4)CC3)sc2c2ccccc21 | -28.4 | 5.2 | x | 97.5* | + | -3.0
O=c1cc(O)c2c(=O)n(-c3ccccc3)c3ccccc3c2o1 | 5.6 | 10.2 | 0.0 | 43.4 | i | 5.0
CCOc1ccc(NC(=O)c2ccc(OC)cc2)c([N+](=O)[O-])c1 | x | x | x | x | i | x
c1ccc(CN2CCN(c3nc(-c4ccccc4)nc(-n4ccnc4)n3)CC2)cc1 | 5.5 | -9.1 | -5.0 | 64.6* | i | 8.1
CCOC(=O)c1ccccc1NC(=O)c1c(F)c(F)c(F)c(F)c1F | 0.6 | 16.3 | -4.0 | 65.0* | i | 7.2
CCOC(=O)c1nnn(-c2nonc2-n2cccc2)c1CN1CCC(C)CC1 | -4.9 | 6.2 | 4.0 | 70.1* | i | 0.5
Cc1c(C(=O)OC2CCCC2C)[nH]c2c1C(=O)CCC2 (centres undefined) | 4.9 | 17.8 | -1.0 | 84.3* | i | 4.3
Nn1c(SC/C=C/c2ccccc2)nnc1-c1ccccn1 | -3.9 | 10.0 | 10.0 | 10.1 | x | 8.5
O=C(NCc1ccco1)c1ccc(S(=O)(=O)N2CCCc3ccccc32)cc1 | -0.5 | -7.5 | -8.0 | 70.8* | i | 7.3
CCCC1(CCC)NC(=O)N(CC(=O)Nc2cccc(OC)c2)C1=O | -0.5 | 7.3 | 2.0 | -1.3 | i | 40.4*
